Results as given in ChEMBL document CHEMBL2331347, “Biselectivity of isoDGR peptides for fibronectin binding integrin subtypes α5β1 and αvβ6: conformational control through flanking amino acids” (J Med Chem, 2013).

Experiments:
Integrin alpha-V/beta-6 = Integrin alpha-V/beta-6 (Homo sapiens, UniProt P06756+P18564); test: Inhibition of latency-associated peptide binding to Integrin alphaVbeta6 receptor (unknown origin) by competitive ELISA; type: protein-complex assay
Summary of the method: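 LAP coated at 0.4 μg/mL; soluble αvβ6 at 0.25 μg/mL final, mixed with serially diluted inhibitor. Bound integrin detected with anti-human αv antibody (1:500), then peroxidase secondary antibody (2.0 μg/mL), A450. Blocking, washing and curve analysis as for the α5β1 ELISA; IC50 from the inflection point.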

[1] = biological target: Integrin alpha-IIb/beta-3 (Homo sapiens, UniProt P05106+P08514); test: Inhibition of fibrinogen binding to Integrin alpha2bbeta3 receptor (unknown origin) by competitive ELISA; type: protein-complex assay
Integrin alpha-V/beta-3 = Integrin alpha-V/beta-3 (Homo sapiens, UniProt P05106+P06756); test: Inhibition of vitronectin binding to Integrin alphaVbeta3 receptor (unknown origin) by competitive ELISA; type: protein-complex assay
Integrin alpha-V/beta-5 = Integrin alpha-V/beta-5 (Homo sapiens, UniProt P06756+P18084); test: Inhibition of vitronectin binding to Integrin alphaVbeta5 receptor (unknown origin) by competitive ELISA; type: protein-complex assay
Integrin alpha-5/beta-1 = Integrin alpha-5/beta-1 (Homo sapiens, UniProt P05556+P08648); test: Inhibition of fibronectin binding to human Integrin alpha5beta1 receptor by competitive ELISA; type: protein-complex assay
Summary of the method: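 Plates coated overnight at 4 °C with 0.5 μg/mL fibronectin at pH 9.6, then blocked with 1% BSA in Tris buffer containing Ca, Mg and Mn. Soluble human α5β1 (1.0 μg/mL final) and inhibitor (0.00013−10 μM final) incubated 1 h at RT. Bound integrin detected with anti-CD49e and peroxidase secondary antibody, A450. Duplicates; IC50 taken as the inflection point of the inhibition curve.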

[2] = Induction of focal adhesions formation in rat REF52 cells plated on 68 nm nanopatterned surfaces assessed as focal adhesion area width after 4 hrs post cells plating by immunofluorescence microscopy; type: functional
Summary of the method: (§1)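 REF52 rat embryonic fibroblasts (grown in DMEM with 10% FBS, 37 °C, 5% CO2) trypsinized and plated at 150 cells/mm2 in DMEM with 1% FBS on passivated gold nanopatterns (68 ± 9 nm spacing) functionalized with 25 μM peptide for 1 h. Fixed after 4 or 24 h, immunostained for paxillin, with phalloidin for actin and DAPI for nuclei, imaged at 63×.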

[3] = Induction of focal adhesions formation in rat REF52 cells plated on 68 nm nanopatterned surfaces assessed as focal adhesion area length after 4 hrs post cells plating by immunofluorescence microscopy; type: functional; summary of the method: as §1
[4] = Induction of focal adhesions formation in rat REF52 cells plated on 68 nm nanopatterned surfaces assessed as axial ratio after 24 hrs post cells plating by immunofluorescence microscopy; type: functional; summary of the method: as §1
[5] = Induction of focal adhesions formation in rat REF52 cells plated on 68 nm nanopatterned surfaces assessed as focal adhesion total area/cell area ratio after 24 hrs post cells plating by immunofluorescence microscopy; type: functional; summary of the method: as §1
[6] = Induction of focal adhesions formation in rat REF52 cells plated on 68 nm nanopatterned surfaces assessed as focal adhesion total area/cell area ratio after 4 hrs post cells plating by immunofluorescence microscopy; type: functional; summary of the method: as §1
[7] = Induction of focal adhesions formation in rat REF52 cells plated on 68 nm nanopatterned surfaces assessed as focal adhesion area after 24 hrs post cells plating by immunofluorescence microscopy; type: functional; summary of the method: as §1
[8] = Induction of focal adhesions formation in rat REF52 cells plated on 68 nm nanopatterned surfaces assessed as focal adhesion area length after 24 hrs post cells plating by immunofluorescence microscopy; type: functional; summary of the method: as §1
[9] = Induction of focal adhesions formation in rat REF52 cells plated on 68 nm nanopatterned surfaces assessed as axial ratio after 4 hrs post cells plating by immunofluorescence microscopy; type: functional; summary of the method: as §1
[10] = Induction of focal adhesions formation in rat REF52 cells plated on 68 nm nanopatterned surfaces assessed as focal adhesion area after 4 hrs post cells plating by immunofluorescence microscopy; type: functional; summary of the method: as §1
[11] = Induction of focal adhesions formation in rat REF52 cells plated on 68 nm nanopatterned surfaces assessed as focal adhesion area width after 24 hrs post cells plating by immunofluorescence microscopy; type: functional; summary of the method: as §1

SMILES | IC50 (Integrin alpha-V/beta-6) [nM] | IC50 [1] [nM] | IC50 (Integrin alpha-V/beta-3) [nM] | IC50 (Integrin alpha-V/beta-5) [nM] | IC50 (Integrin alpha-5/beta-1) [nM] | further results
NCCCC[C@@H]1NC(=O)[C@H](CCCN=C(N)N)NC(=O)CNC(=O)C[C@@H](C(=O)O)NC(=O)[C@@H](c2ccccc2)NC1=O | 140 | > 10000 | 516 | > 10000 | 94 | 
NC(N)=NCCC[C@@H]1NC(=O)CNC(=O)C[C@@H](C(=O)O)NC(=O)[C@@H](c2ccccc2)NC(=O)[C@H](Cc2ccc(O)cc2)NC1=O |  |  | > 10000 |  | 39 | 
NC(N)=NCCC[C@@H]1NC(=O)CNC(=O)C[C@@H](C(=O)O)NC(=O)[C@@H](c2ccccc2)NC(=O)[C@H](CCC(=O)O)NC1=O |  |  | 3870 |  | 92 | 
NC(N)=NCCC[C@@H]1NC(=O)CNC(=O)C[C@@H](C(=O)O)NC(=O)[C@@H](c2ccccc2)NC(=O)[C@H](Cc2c[nH]c3ccccc23)NC1=O |  |  | > 10000 |  | 72 | 
N=C(N)NCCC[C@@H]1NC(=O)CNC(=O)C[C@@H](C(=O)O)NC(=O)[C@@H](c2ccccc2)NC(=O)[C@@H](CCCCNC(=O)CCSCCOCCOCCOCCOCCOCCOCCO)NC1=O |  |  | > 10000 |  | 27 | Activity [2]: 0.51 um; Activity [3]: 2.92 um; Ratio [4]: 4.68; Ratio [5]: 0.079; Ratio [6]: 0.07; Activity [7]: 2.61 um2; Activity [8]: 3.94 um; Ratio [9]: 6.01; Activity [10]: 1.24 um2; Activity [11]: 0.9 um
NC(N)=NCCC[C@@H]1NC(=O)CNC(=O)C[C@@H](C(=O)O)NC(=O)[C@@H](c2ccccc2)NC(=O)[C@@H]2CCCN2C1=O |  |  | 675 |  | 111 | 
N=C(N)NCCC[C@@H]1NC(=O)[C@H](CCCCNC(=O)CCSCCOCCOCCOCCOCCOCCOCCO)NC(=O)[C@@H](Cc2ccccc2)NC(=O)[C@H](CC(=O)O)NC(=O)CNC1=O |  |  | 13.6 |  | 197 | Activity [2]: 1.25 um; Activity [3]: 3.78 um; Ratio [4]: 3.42; Ratio [5]: 0.076; Ratio [6]: 0.093; Activity [7]: 4.12 um2; Activity [8]: 4.17 um; Ratio [9]: 3.24; Activity [10]: 3.4 um2; Activity [11]: 1.31 um
CC(C)[C@@H]1NC(=O)[C@H](CCCN=C(N)N)NC(=O)CNC(=O)C[C@@H](C(=O)O)NC(=O)[C@@H](c2ccccc2)NC1=O |  |  | 576 |  | 115 | 
N=C(N)NCCC[C@@H]1NC(=O)[C@H](CCCCN)NC(=O)[C@@H](Cc2ccccc2)NC(=O)[C@H](CC(=O)O)NC(=O)CNC1=O | 68 | > 10000 |  | 310 | 133 | 
Cc1ccnc(NCCCC(=O)NCC(=O)NC(CC(=O)O)c2ccc(-c3cccc4ccccc34)cc2)c1 (stereo unspecified) | 4 | > 10000 | > 10000 | > 10000 | 2810 | 

Now those with a lower IC50 (Integrin alpha-5/beta-1), led by results:

IC50 (Integrin alpha-V/beta-6) [nM] | IC50 [1] [nM] | IC50 (Integrin alpha-V/beta-3) [nM] | IC50 (Integrin alpha-V/beta-5) [nM] | IC50 (Integrin alpha-5/beta-1) [nM] | SMILES | further results
106 | > 10000 | > 1000 | > 10000 | 19 | N=C(N)NCCC[C@@H]1NC(=O)CNC(=O)C[C@@H](C(=O)O)NC(=O)[C@@H](c2ccccc2)NC(=O)CNC1=O | 
 |  | > 10000 |  | 11 | NC(N)=NCCC[C@@H]1NC(=O)CNC(=O)C[C@@H](C(=O)O)NC(=O)[C@@H](c2ccccc2)NC(=O)[C@@H](CCC(=O)O)NC1=O | 
 |  | > 10000 |  | 8.7 | NC(N)=NCCC[C@@H]1NC(=O)CNC(=O)C[C@@H](C(=O)O)NC(=O)[C@@H](c2ccccc2)NC(=O)[C@@H](Cc2ccc(O)cc2)NC1=O | 
19 | > 10000 | > 10000 | > 10000 | 8.7 | N=C(N)NCCC[C@@H]1NC(=O)CNC(=O)C[C@@H](C(=O)O)NC(=O)[C@@H](c2ccccc2)NC(=O)[C@@H](CCCCN)NC1=O | 
 |  | > 10000 |  | 7.3 | CC(C)[C@H]1NC(=O)[C@H](CCCN=C(N)N)NC(=O)CNC(=O)C[C@@H](C(=O)O)NC(=O)[C@@H](c2ccccc2)NC1=O | 
 |  | > 10000 |  | 7 | N=C(N)NCCC[C@@H]1NC(=O)CNC(=O)C[C@@H](C(=O)O)NC(=O)[C@@H](c2ccccc2)NC(=O)[C@H]2CCCN2C1=O | 
92 | > 10000 | > 10000 | > 10000 | 5.5 | NC(N)=NCCC[C@@H]1NC(=O)CNC(=O)C[C@@H](C(=O)O)NC(=O)[C@@H](c2ccccc2)NC(=O)[C@@H](Cc2c[nH]c3ccccc23)NC1=O | 
